Source: ChEMBL document CHEMBL1132147, “2-(2-Phenylcyclopropyl)imidazolines: reversed enantioselective interaction at I(1) and I(2) imidazoline receptors” (J Med Chem, 1999)

Assays:
[1] = target: T1, Adrenergic receptor alpha-2 (Rattus norvegicus, UniProt P22086+P19328+P22909); experiment: Displacement of [3H]-clonidine from Alpha-2 adrenergic receptor of rat cortex membranes; assay type: cell membranes, Membrane
T1 sequence (P22086 whole entry): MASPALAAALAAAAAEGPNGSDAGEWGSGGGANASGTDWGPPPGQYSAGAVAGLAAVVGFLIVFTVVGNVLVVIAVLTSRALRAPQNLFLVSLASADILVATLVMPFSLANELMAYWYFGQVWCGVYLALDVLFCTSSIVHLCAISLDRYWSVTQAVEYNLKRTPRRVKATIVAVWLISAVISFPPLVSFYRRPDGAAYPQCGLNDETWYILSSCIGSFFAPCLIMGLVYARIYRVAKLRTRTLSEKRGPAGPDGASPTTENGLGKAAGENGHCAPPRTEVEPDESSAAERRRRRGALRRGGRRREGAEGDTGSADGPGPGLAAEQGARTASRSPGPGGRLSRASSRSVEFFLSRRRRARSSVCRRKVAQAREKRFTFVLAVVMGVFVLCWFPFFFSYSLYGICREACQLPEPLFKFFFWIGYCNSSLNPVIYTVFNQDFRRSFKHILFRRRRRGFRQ
T1 sequence (P19328 whole entry): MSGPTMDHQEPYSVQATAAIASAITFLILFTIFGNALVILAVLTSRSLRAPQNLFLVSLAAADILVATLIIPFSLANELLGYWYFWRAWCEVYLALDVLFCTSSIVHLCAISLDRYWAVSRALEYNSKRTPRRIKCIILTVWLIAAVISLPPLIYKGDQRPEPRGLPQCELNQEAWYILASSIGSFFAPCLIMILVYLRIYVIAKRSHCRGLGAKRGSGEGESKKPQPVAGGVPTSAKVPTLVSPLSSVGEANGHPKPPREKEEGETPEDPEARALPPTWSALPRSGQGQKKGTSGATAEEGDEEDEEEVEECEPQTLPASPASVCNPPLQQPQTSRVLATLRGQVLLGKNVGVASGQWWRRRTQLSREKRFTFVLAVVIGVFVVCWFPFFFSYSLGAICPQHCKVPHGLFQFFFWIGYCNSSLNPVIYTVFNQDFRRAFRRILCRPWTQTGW
T1 sequence (P22909 whole entry): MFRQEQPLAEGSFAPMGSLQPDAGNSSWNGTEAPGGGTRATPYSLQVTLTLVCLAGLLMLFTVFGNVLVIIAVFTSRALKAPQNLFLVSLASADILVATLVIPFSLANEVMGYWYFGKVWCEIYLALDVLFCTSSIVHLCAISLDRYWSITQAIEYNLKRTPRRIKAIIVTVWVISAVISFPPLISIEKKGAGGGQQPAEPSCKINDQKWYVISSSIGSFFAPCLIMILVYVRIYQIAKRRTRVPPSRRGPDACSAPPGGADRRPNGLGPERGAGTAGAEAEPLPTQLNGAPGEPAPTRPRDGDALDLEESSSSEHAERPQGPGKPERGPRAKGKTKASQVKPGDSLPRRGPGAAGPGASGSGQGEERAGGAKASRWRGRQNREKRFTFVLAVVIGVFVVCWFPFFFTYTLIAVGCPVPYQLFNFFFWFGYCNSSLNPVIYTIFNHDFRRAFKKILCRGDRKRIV
Procedure, shortened: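 Competition binding using hydrogen oxalate salts of the compounds: [3H]clonidine on rat cortex membranes (α2) or [3H]idazoxan on rabbit kidney membranes (I2). IC50 by nonlinear regression of displacement data, converted to Ki by Cheng–Prusoff and given as pKi ± SEM.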

[2] = Displacement of [3H]idazoxan from imidazoline receptor I-2 of rabbit kidney membranes
[3] = Relative binding to I2 imidazoline and alpha-2 adrenergic receptors […]
[4] = Relative binding to I2 and I1 imidazoline receptors […]
[5] = target: Nischarin (Rattus norvegicus); experiment: Displacement of [125I]p-iodoclonidine from imidazoline receptor I-1 of PC12 cell membranes

Row | Ki [5] [nM] | SMILES | Log Ki [1] | Log Ki [2] | Ratio [3] | Ratio [4]
1 |  | c1ccc([C@H]2C[C@@H]2C2=NCCN2)cc1 | -6.62 | -6.91 |  | 
2 |  | c1ccc(C2CC2C2=NCCN2)cc1 (racemic) | -6.4 | -7.64 |  | 
3 |  | c1ccc([C@@H]2C[C@H]2C2=NCCN2)cc1 | -6.92 | -8.22 |  | 
4 |  | c1ccc(C2CC2C2=NCCN2)cc1 (stereo in doubt; 4a(+/-)) [listing 1 of 2 here] |  |  | 33 | 7
5 | 19.1 | C(=C\c1ccccc1)/C1=NCCN1 [TRACIZOLINE] | -4.85 | -8.72 | 7410 | 10
6 |  | c1ccc(C2CC2C2=NCCN2)cc1 (stereo in doubt; 4a(+/-)) [listing 2 of 2 here] | -4.53 | -6.05 |  | 
